Calls of active or inactive are those of the source. No cut-off for these calls is given here.
Assays:
CCRF-CEM [1] = test: Antiproliferative activity against human CCRF-CEM cells assessed as growth inhibition at 1 uM after 24 to 96 hrs by spectrophotometry; format: functional, cell-based
Method in brief: (§1)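 CellTiter 96 AQueous One (MTS) proliferation assay. Cells grown at 37 °C, 5% CO2, 10% FBS plus 1% penicillin-streptomycin. Medium was RPMI for CCRF-CEM and EMEM for MDA-MB-468, SK-OV-3 and HT-29. Compound at 1 μM in 4% DMSO, triplicate wells, incubated 24-120 h, then 1 h with reagent. A490 read. Survival % = (treated − medium)/(control − medium) × 100.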

MDA-MB-468 [2] = test: Antiproliferative activity against human MDA-MB-468 cells assessed as growth inhibition at 1 uM after 24 hrs by spectrophotometry; format: functional, cell-based; method in brief: as §1
SK-OV-3 [3] = test: Antiproliferative activity against human SKOV3 cells assessed as growth inhibition at 1 uM after 96 hrs by spectrophotometry relative to control; format: functional; conditions: SK-OV-3, 96 h, read-out: GI; method in brief: as §1
MDA-MB-468 [4] = test: Antiproliferative activity against human MDA-MB-468 cells assessed as growth inhibition at 1 uM after 96 hrs by spectrophotometry relative to control; format: functional; conditions: MDA-MB-468, 96 h, read-out: GI; method in brief: as §1
HT-29 = test: Antiproliferative activity against human HT-29 cells assessed as growth inhibition at 1 uM after 120 hrs by spectrophotometry relative to control; format: functional; conditions: for inhibition of growth at 1 µM: HT-29, 120 h, read-out: GI; method in brief: as §1
SK-OV-3 [5] = test: Antiproliferative activity against human SKOV3 cells assessed as growth inhibition at 1 uM after 24 to 96 hrs by spectrophotometry; format: functional, cell-based; method in brief: as §1
[6] = n-Octanol-water partition coefficient, log P of the compound by shake flask method; format: physicochemical
Method in brief: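 Shake-flask method. 100 µg of derivative partitioned between 300 µL 1-octanol and 300 µL distilled water, shaken 30 min, phases left to separate. Each phase quantified by UV spectroscopy against a standard spectrum. P = octanol/water concentration ratio, reported as Log P. Mean of three runs.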

CCRF-CEM [7] = test: Antiproliferative activity against human CCRF-CEM cells assessed as growth inhibition at 1 uM after 96 hrs by spectrophotometry relative to control; format: functional; conditions: read-out: GI; method in brief: as §1

Row | logP [6] | SMILES | growth inhibition (GI) (CCRF-CEM [1]) | growth inhibition (GI) (MDA-MB-468 [2]) | inhibition of growth at 1 µM (SK-OV-3 [3]) [%] | inhibition of growth at 1 µM (MDA-MB-468 [4]) [%] | inhibition of growth at 1 µM (HT-29) [%] | growth inhibition (GI) (SK-OV-3 [5]) | growth inhibition (GI) (HT-29) | inhibition of growth at 1 µM (CCRF-CEM [7]) [%]
1 | – | CCSCCCCCCCCCCCC(=O)N[C@H]1C[C@H](O[C@H]2C[C@](O)(C(=O)CO)Cc3c(O)c4c(c(O)c32)C(=O)c2c(OC)cccc2C4=O)O[C@@H](C)[C@H]1O | inactive | inactive | – | – | – | – | – | –
2 | – | CCCCCCCCCCCC(=O)N[C@H]1C[C@H](O[C@H]2C[C@](O)(C(=O)CO)Cc3c(O)c4c(c(O)c32)C(=O)c2c(OC)cccc2C4=O)O[C@@H](C)[C@H]1O | inactive | inactive | 58 | 38 | 64 | – | – | –
3 | – | CCCCCCCCCCCCCCCCCC(=O)N[C@H]1C[C@H](O[C@H]2C[C@](O)(C(=O)CO)Cc3c(O)c4c(c(O)c32)C(=O)c2c(OC)cccc2C4=O)O[C@@H](C)[C@H]1O | inactive | inactive | – | – | – | Active | Active | –
4 | 0.6 | COc1cccc2c1C(=O)c1c(O)c3c(c(O)c1C2=O)C[C@@](O)(C(=O)CO)C[C@@H]3O[C@H]1C[C@H](N)[C@H](O)[C@H](C)O1 [DOXORUBICIN] | – | – | – | – | – | – | – | –
5 | 1.18 | COc1cccc2c1C(=O)c1c(O)c3c(c(O)c1C2=O)C[C@@](O)(C(=O)CO)C[C@@H]3O[C@H]1C[C@H](NC(C)=O)[C@H](O)[C@H](C)O1 | inactive | inactive | – | – | – | Active | Active | –
6 | – | CCCCCCCCCC(=O)N[C@H]1C[C@H](O[C@H]2C[C@](O)(C(=O)CO)Cc3c(O)c4c(c(O)c32)C(=O)c2c(OC)cccc2C4=O)O[C@@H](C)[C@H]1O | inactive | inactive | – | – | – | Active | Active | –
7 | – | CCCCCCCCCCCCCCCCCCCC(=O)N[C@H]1C[C@H](O[C@H]2C[C@](O)(C(=O)CO)Cc3c(O)c4c(c(O)c32)C(=O)c2c(OC)cccc2C4=O)O[C@@H](C)[C@H]1O | inactive | inactive | – | – | – | Active | Active | –
8 | – | CCCCCCCC(=O)N[C@H]1C[C@H](O[C@H]2C[C@](O)(C(=O)CO)Cc3c(O)c4c(c(O)c32)C(=O)c2c(OC)cccc2C4=O)O[C@@H](C)[C@H]1O | inactive | inactive | – | – | – | Active | Active | –
9 | – | CCCCCCCCCCCCCC(=O)N[C@H]1C[C@H](O[C@H]2C[C@](O)(C(=O)CO)Cc3c(O)c4c(c(O)c32)C(=O)c2c(OC)cccc2C4=O)O[C@@H](C)[C@H]1O | – | inactive | 50 | 31 | 41 | – | – | 27
10 | – | CCCCCCCCCCCCCCCC(=O)N[C@H]1C[C@H](O[C@H]2C[C@](O)(C(=O)CO)Cc3c(O)c4c(c(O)c32)C(=O)c2c(OC)cccc2C4=O)O[C@@H](C)[C@H]1O | inactive | inactive | – | – | – | Active | Active | –

From ChEMBL document CHEMBL1955851, “Fatty acyl amide derivatives of doxorubicin: synthesis and in vitro anticancer activities” (Eur J Med Chem, 2011)
